APP transl inh – APP translation inhibition; inhibition, % at 2 µM; 0.82% of 190,000 active; SH-SY5Y APP 5'UTR-luciferase reporter, luminescence;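 active = inhibition above a set limit, derived from the sample mean plus 3 SD, cut at about 45% in these data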
bCat nuc transl – modulators of beta-catenin nuclear translocation; nuclear translocation activity, % at 5 µM; HeLa beta-catenin nuclear translocation, immunofluorescence imaging; 0.3% of 190,000 active;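 active = nuclear translocation activity above 50% at 5 µM, with a well cell count of 50 or more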;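 note: per-cell ratio of nuclear to cytoplasmic median beta-catenin stain intensity; plate controls were DMSO negative control for no effect and GSK-3 inhibitor IX positive control for full effect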
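Signal – beta-catenin immunofluorescence imaging with DAPI · Test system – human HeLa cell line · Dosing – 5 µM primary single dose, 0.1% DMSO, 0.02–20 µM confirmation series · Measure – % activation, nuclear-to-cytoplasmic median beta-catenin signal ratio per cell · Incubation – 24 h compound exposure at 37°C, 5% CO2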
Ba/F3 V617F tox – loss of viability in JAK2V617F-driven Ba/F3 cells; Ba/F3 EpoR-JAK2V617F viability, ATP luminescence; inhibition, % at 5.6 µM; 1.1% of 220,000 active; AID 1446;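 active = inhibition above the campaign mean plus 3 SD over all tested compounds, cut at about 24% in these data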;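 note: cytokine-independent growth of Ba/F3 cells driven by EpoR plus mutant JAK2; 0% = DMSO-treated cells and 100% = JAK inhibitor I control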
IEC-6 tox – kills IEC-6 intestinal cells in KLF5 counter-screen; inhibition, % at 5 µM; 0.78% of 290,000 active; AID 1825; IEC-6 cytotoxicity, luminescence viability;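 note: 0% = plate median of test compound wells and 100% = cytotoxic reference compound wells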
BaF3 parental – counter-screen for JAK2V617F inhibitors: parental Ba/F3 viability inhibitors; 1.1% of 220,000 active; inhibition, % at 5.6 µM; CellTiter-Glo ATP luminescence;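 active = inhibition above a per-campaign cutoff, the mean inhibition of all tested compounds plus 3 SD, cut at about 27% in these data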;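 note: 0% = DMSO wells and 100% = JAK Inhibitor I control wells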
MT stabilizer – microtubule stabilizers in HeLa cells | HeLa tubulin immunostaining HCS, 24 h; share of cells brighter than vehicle mean+2SD | % tubulin-high responders, % at 10 µM | 0.83% of 200,000 active;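 active = plate Z-score above 3 for both tubulin-high and condensed-nucleus cell shares, with cell loss under 80%, at 10 µM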;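 note: anti alpha tubulin signal scored within the nucleus-defined area of each cell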
IEC-6 tox confirm – IEC-6 cytotoxicity, confirmation assay | shares compounds with IEC-6 tox | inhibition, % at 5 µM | IEC-6 rat intestinal epithelial viability, luminescence | 63% of 1,900 active;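 note: 0% = vehicle and 100% = reference cytotoxic drug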
An asterisk follows results filed as active; / = not tested or not shown. Only some compounds are listed: those with a hit (about 2.2% of all), similar ones and a draw of the others. Cut-off read from the data, not from the text of the source, unless noted: active = inhibition above about 22%; inactive = the rest.

SMILES	APP transl inh	bCat nuc transl	Ba/F3 V617F tox	IEC-6 tox	BaF3 parental	MT stabilizer	IEC-6 tox confirm
COc1ccc(-c2ccnc(-c3ccc(O)cc3)n2)cc1	93*	64*	79*	69*	59*	12	60*
COc1cccc2sc(Nc3nc(-c4ccccn4)cs3)nc12	84*	34	51*	89*	53*	24	96*
COc1ccc(NC(=O)CSc2nc3ccccc3c(=O)n2CCCN2CCCCC2)c(OC)c1	22	/	2	-3	3	2	/
CCN(CC)c1ccc(NC(=O)c2ccccc2Br)cc1S(=O)(=O)Nc1ccccc1OC	-12	/	2	-2	4	2	/
C=CCN1C(=O)C(C)(C)N(C(C)=O)c2ccccc21	-17	-2	0	0	3	3	/
COc1ccc(OCc2nnc(SCC(=O)Nc3ccccc3Cl)o2)cc1	/	/	/	-2	/	/	/
CCn1ncc(C2=NOC(C(=O)NCc3ccc(OC)cc3)C2)c1C (centres undefined)	-5	147*	-2	22*	1	18*	10
CCc1nnc(NC(=O)c2nc(S(=O)(=O)Cc3cccc(C)c3)ncc2Cl)s1	/	/	/	41*	/	/	6
COc1ccc(S(=O)(=O)Cc2ccc(C(=O)NCc3ccccc3)o2)cc1	/	/	/	2	/	/	/
Cc1ccc(C)c(Nc2nc3ccccc3n3cnnc23)c1	/	/	/	-7	/	/	/
CC(/C=C/c1ccccc1)=N\NC(=O)c1cc(C)nc2ccccc12	/	0	33*	40*	52*	/	5
CCn1c2ccccc2c2cc(NC(=O)COc3ccc(OC)cc3)ccc21	3	/	-1	5	4	2	/
Cc1cc(C(=O)N/N=C/C=C/c2ccccc2)n[nH]1	/	0	-4	-3	-2	/	/
COc1ccc(OC)c(/C=N/NC(=O)c2[nH]ncc2Br)c1	/	-1	-5	-1	-1	/	/
COc1ccccc1CCNC(=O)CCn1nc(C)c2c(C)n(-c3ccccc3)nc2c1=O	/	/	/	-3	/	/	/
COC(=O)c1ccc(/C=C2/SC(=S)N(CCCC(=O)Nc3ccccn3)C2=O)cc1	0	2	-1	-5	8	2	/
NC(=O)c1ccc[n+](CC(=O)c2ccccc2)c1	/	0	60*	22*	27*	/	-2
COc1ccc(S(=O)(=O)NCc2ccccn2)cc1NC(=O)c1ccccc1F	/	/	/	76*	/	/	52*
Cc1cc2c(NCCc3ccccc3)ncnc2s1	/	/	/	22*	/	/	22*
Cn1c(CNC(=O)c2ccc3c(c2)OCO3)nnc1SCC(=O)Nc1ccccc1F	/	/	/	-4	/	/	/
Cc1cccc(N(C)S(=O)(=O)c2ccc(-c3cnc(C4CC4)o3)cc2)c1	/	/	/	91*	/	/	65*
COc1ccccc1Nc1c2c(nc3ccc(N)cc13)CCCC2	/	1	2	2	-4	/	/
N#Cc1ccc(NC(=O)CSc2cn[nH]n2)cc1	/	/	/	12	/	/	/
OC[C@H]1O[C@@H](n2cnc3c(NC4CCCC4)ncnc32)[C@H](O)[C@@H]1O	-10	/	-3	-2	5	2	/
CC(=O)N1c2ccc(S(=O)(=O)NCC3CCC(C(=O)NCc4ccccc4)CC3)cc2CC1C (centres undefined)	/	/	/	1	/	/	/
SMILES	APP transl inh	bCat nuc transl	Ba/F3 V617F tox	IEC-6 tox	BaF3 parental	MT stabilizer	IEC-6 tox confirm
COc1ccc(Cn2c(C3CC3)nc3ccc(NC(=O)c4cccnc4)cc3c2=O)cc1	/	/	/	37*	/	/	21
CCC[C@@H](CN[C@@H](CNC)C(C)C)NCCCCc1ccccc1	/	/	/	44*	/	/	66*
CCc1nnc(N/N=C/c2ccc(-c3ccc([N+](=O)[O-])cc3)o2)n1N	14	1	1	10	6	3	/
C#CC(=O)N(c1ccc(OC)c(OC)c1)C(C(=O)NC1CCCC1)c1cccs1 (centres undefined)	17	-4	99*	100*	52*	1	79*
COc1cccc2sc(Nc3nnc(-c4cccs4)o3)nc12	-71	2	11	69*	10	2	59*
N#Cc1ccc(COC(=O)c2cnc3ccccc3n2)cc1	/	/	/	0	/	/	/
COc1cc(Nc2c3c(nc4ccccc24)CCC3)cc(OC)c1OC	/	/	/	85*	/	/	58*
